The results in this text go back to ChEMBL document CHEMBL1909525, “Synthesis and anticonvulsant activity of novel 2,6-diketopiperazine derivatives. Part 1: perhydropyrrole[1,2-a]pyrazines” (Eur J Med Chem, 2011).

The source made the active and inactive calls. The rule behind the calls is not given here.

The species entered for this assay is Rattus norvegicus. The assay is described as follows: Inhibition of voltage-gated sodium channel in Wistar rat cerebral prefrontal coronal slices assessed as decrease of 0.1 Hz current-induced current amplitude at 10 to 100 uM after 5 mins by whole cell voltage clamp method. The method, boiled down: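 Whole-cell voltage clamp on mechanically dispersed mPFC cells from coronal prefrontal slices of 3-week-old male Wistar rats. Bath: TEA-OH 90, NaCl 30, HEPES 10, MgCl2 2, CaCl2 2, glucose 15 mM, pH 7.4. Na+ currents evoked at 0.1 Hz by a step to -20 mV (30 ms) after a -100 mV prepulse (1000 ms). Amplitude compared before and after 5 min compound application; n = 3.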

Consider `O=C1NC(=O)[C@@H]2CCCN2[C@H]1c1ccccc1`, for which the inhibition result was “inactive”.
